Experimental data as given in publication PMC6445238 (Drug Design, Development and Therapy, 2019).

Experiment: SAD study, safety and tolerability
Format: in vivo, human
Settings: for Abdominal discomfort, number of subjects (%) / Cough, number of subjects (%) / Eye swelling, number of subjects (%) / Face injury, number of subjects (%) / Headache, number of subjects (%) / Hot flush, number of subjects (%) / Hyperbilirubinemia, number of subjects (%) / Hypoesthesia, number of subjects (%) / Influenza, number of subjects (%) / Pain in extremity, number of subjects (%) / Proteinuria, number of subjects (%) / Subjects with any TEAEs, number of subjects (%) / Syncope, number of subjects (%): N=6
In short: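 SAD cohorts were 6 active and 2 placebo healthy males given a single oral dose, with 2 sentinel subjects dosed at least 24 h before the rest. Confinement ran day −1 to day 3, with outpatient visits on days 4 and 7 and follow-up on day 14. Safety covered vital signs, clinical labs, 12-lead ECG, physical exams, and reported or observed AEs, coded with MedDRA 19.1. Counts are subjects with AEs, % of the safety population. Placebo subjects were pooled.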

Cc1nn(Cc2ccc(Br)cc2)c(C)c1NC(=O)CSc1ccccc1 [KM-819]
1 (16.7): Pain in extremity, number of subjects (%) (single 30 mg, young) | Syncope, number of subjects (%) (single 30 mg, young) | Hyperbilirubinemia, number of subjects (%) (single 100 mg, young) | Hypoesthesia, number of subjects (%) (single 100 mg, young) | Proteinuria, number of subjects (%) (single 100 mg, young) | Face injury, number of subjects (%) (single 200 mg, elderly) | Hot flush, number of subjects (%) (single 200 mg, elderly) | Abdominal discomfort, number of subjects (%) (single 200 mg, young)
no serious adverse events: serious adverse events (SAEs) (SAD)
2 (33.3): Hyperbilirubinemia, number of subjects (%) (single 10 mg, young) | Subjects with any TEAEs, number of subjects (%) (single 10 mg, young) | Subjects with any TEAEs, number of subjects (%) (single 30 mg, young) | Subjects with any TEAEs, number of subjects (%) (single 100 mg, young) | Headache, number of subjects (%) (single 200 mg, elderly) | Subjects with any TEAEs, number of subjects (%) (single 200 mg, elderly)
0: Abdominal discomfort, number of subjects (%) (single 10 mg, young) | Cough, number of subjects (%) (single 10 mg, young) | Eye swelling, number of subjects (%) (single 10 mg, young) | Face injury, number of subjects (%) (single 10 mg, young) | Headache, number of subjects (%) (single 10 mg, young) | Hot flush, number of subjects (%) (single 10 mg, young) | Hypoesthesia, number of subjects (%) (single 10 mg, young) | Influenza, number of subjects (%) (single 10 mg, young) | Pain in extremity, number of subjects (%) (single 10 mg, young) | Proteinuria, number of subjects (%) (single 10 mg, young) | Syncope, number of subjects (%) (single 10 mg, young) | Abdominal discomfort, number of subjects (%) (single 30 mg, young) | Cough, number of subjects (%) (single 30 mg, young) | Eye swelling, number of subjects (%) (single 30 mg, young) | Face injury, number of subjects (%) (single 30 mg, young) | Headache, number of subjects (%) (single 30 mg, young) | Hot flush, number of subjects (%) (single 30 mg, young) | Hyperbilirubinemia, number of subjects (%) (single 30 mg, young) | Hypoesthesia, number of subjects (%) (single 30 mg, young) | Influenza, number of subjects (%) (single 30 mg, young) | Proteinuria, number of subjects (%) (single 30 mg, young) | Abdominal discomfort, number of subjects (%) (single 100 mg, young) | Cough, number of subjects (%) (single 100 mg, young) | Eye swelling, number of subjects (%) (single 100 mg, young) | Face injury, number of subjects (%) (single 100 mg, young) | Headache, number of subjects (%) (single 100 mg, young) | Hot flush, number of subjects (%) (single 100 mg, young) | Influenza, number of subjects (%) (single 100 mg, young) | Pain in extremity, number of subjects (%) (single 100 mg, young) | Syncope, number of subjects (%) (single 100 mg, young) | Abdominal discomfort, number of subjects (%) (single 200 mg, elderly) | Cough, number of subjects (%) (single 200 mg, elderly) | Eye swelling, number of subjects (%) (single 200 mg, elderly) | Hyperbilirubinemia, number of subjects (%) (single 200 mg, elderly) | Hypoesthesia, number of subjects (%) (single 200 mg, elderly) | Influenza, number of subjects (%) (single 200 mg, elderly) | Pain in extremity, number of subjects (%) (single 200 mg, elderly) | Proteinuria, number of subjects (%) (single 200 mg, elderly) | Syncope, number of subjects (%) (single 200 mg, elderly) | Cough, number of subjects (%) (single 200 mg, young) | Eye swelling, number of subjects (%) (single 200 mg, young) | Face injury, number of subjects (%) (single 200 mg, young) | Headache, number of subjects (%) (single 200 mg, young) | Hot flush, number of subjects (%) (single 200 mg, young) | Hyperbilirubinemia, number of subjects (%) (single 200 mg, young) | Hypoesthesia, number of subjects (%) (single 200 mg, young) | Influenza, number of subjects (%) (single 200 mg, young) | Pain in extremity, number of subjects (%) (single 200 mg, young) | Proteinuria, number of subjects (%) (single 200 mg, young)
increasing trend of bilirubin levels: bilirubin levels (SAD, 10 mg and 30 mg cohorts, day 2, normal on day 7)
